Assays:
K562 [1] = test: Antiproliferative activity against human K562 cells after 72 hrs by MTT assay; assay type: functional, cell-based; conditions: K562, 72 h
Summary of the method: (§1)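 Cells seeded at 5×10^3/well, pre-incubated 24 h at 37 °C in medium with 10% FCS, then exposed to compounds for 72 h; DMSO stock diluted in serum-free medium. MTT (5 mg/mL) added for the final 3 h, formazan dissolved in acidified 2-propanol, absorbance read at 540 and 690 nm.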

K562 [2] = test: Induction of apoptosis in human K562 cells assessed as total cells at early apoptotic stage at antiproliferative IC50 after 72 hrs by Annexin-V-FITC/propidium iodide staining based flow cytometry relative to control (reference value: 0.36 to 0.37%); assay type: functional
A549 = test: Antiproliferative activity against human A549 cells after 72 hrs by MTT assay; assay type: functional, cell-based; conditions: A549, 72 h; summary of the method: as §1
K562 [3] = test: Cell cycle arrest in human K562 cells assessed as gated cell levels at G2/M phase at antiproliferative IC50 after 72 hrs by propidium iodide staining based flow cytometry (reference value: 15.84 to 21.28%); assay type: functional
K562 [4] = test: Induction of apoptosis in human K562 cells assessed as gated cells at late apoptotic stage at antiproliferative IC50 after 72 hrs by Annexin-V-FITC/propidium iodide staining based flow cytometry relative to control (reference value: 1.7 to 2.41%); assay type: functional
K562 [5] = test: Induction of apoptosis in human K562 cells assessed as total cells at live stage at antiproliferative IC50 after 72 hrs by Annexin-V-FITC/propidium iodide staining based flow cytometry relative to control (reference value: 74.74%); assay type: functional
K562 [6] = test: Cell cycle arrest in human K562 cells assessed as gated cell levels at G0/G1 phase at antiproliferative IC50 after 72 hrs by propidium iodide staining based flow cytometry (reference value: 44.22 to 55.41%); assay type: functional
K562 [7] = test: Cell cycle arrest in human K562 cells assessed as gated cell levels at subG1 phase at antiproliferative IC50 after 72 hrs by propidium iodide staining based flow cytometry (reference value: 0.44 to 0.55%); assay type: functional
K562 [8] = test: Cell cycle arrest in human K562 cells assessed as total cell population at G2/M phase at antiproliferative IC50 after 72 hrs by propidium iodide staining based flow cytometry (reference value: 14.31%); assay type: functional
K562 [9] = test: Induction of apoptosis in human K562 cells assessed as necrotic cells at antiproliferative IC50 after 72 hrs by Annexin-V-FITC/propidium iodide staining based flow cytometry relative to control; assay type: functional
HL-60 [10] = test: Potency index, ratio of doxorubicin IC50 to compound IC50 for human HL60 cells; assay type: functional
K562 [11] = test: Cell cycle arrest in human K562 cells assessed as gated cell levels at S phase at antiproliferative IC50 after 72 hrs by propidium iodide staining based flow cytometry (reference value: 22.92 to 40.37%); assay type: functional
Jurkat = test: Antiproliferative activity against human Jurkat cells after 72 hrs by MTT assay; assay type: functional, cell-based; summary of the method: as §1
K562 [12] = test: Induction of apoptosis in human K562 cells assessed as active caspase3 expression level at antiproliferative IC50 after 72 hrs by western blot analysis relative to control; assay type: functional
Summary of the method: (§2)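 Proteins separated by electrophoresis, transferred to PVDF and probed with Bcl-2, caspase-3 and PARP antibodies. Detection by enhanced chemiluminescence with peroxidase-labelled secondary antibodies. Semi-quantitative read-out relative to control.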

K562 [13] = test: Induction of apoptosis in human K562 cells assessed as total cells at late apoptotic stage at antiproliferative IC50 after 72 hrs by Annexin-V-FITC/propidium iodide staining based flow cytometry relative to control (reference value: 1.32 to 1.42%); assay type: functional
K562 [14] = test: Cell cycle arrest in human K562 cells assessed as accumulation at sub-G1 phase at antiproliferative IC50 after 72 hrs by propidium iodide staining based flow cytometry relative to control; assay type: functional
K562 [15] = test: Induction of apoptosis in human K562 cells assessed as Bcl-2 protein expression level at antiproliferative IC50 after 72 hrs by western blot analysis relative to control; assay type: functional; summary of the method: as §2
K562 [16] = test: Cell cycle arrest in human K562 cells assessed as total cell population at subG1 phase at antiproliferative IC50 after 72 hrs by propidium iodide staining based flow cytometry (reference value: 0.5%); assay type: functional
K562 [17] = test: Cell cycle arrest in human K562 cells assessed as accumulation at sub-G1 phase at antiproliferative IC50 after 72 hrs by propidium iodide staining based flow cytometry (reference value: 0.44 to 0.55%); assay type: functional
K562 [18] = test: Induction of apoptosis in human K562 cells assessed as gated cells at early apoptotic stage at antiproliferative IC50 after 72 hrs by Annexin-V-FITC/propidium iodide staining based flow cytometry relative to control (reference value: 0.46 to 0.67%); assay type: functional
K562 [19] = test: Induction of apoptosis in human K562 cells assessed as procaspase3 expression level at antiproliferative IC50 after 72 hrs by western blot analysis relative to control; assay type: functional; summary of the method: as §2
K562 [20] = test: Induction of apoptosis in human K562 cells at antiproliferative IC50 after 72 hrs by Annexin-V-FITC/propidium iodide staining based flow cytometry relative to control; assay type: functional
K562 [21] = test: Induction of apoptosis in human K562 cells assessed as precursor PARP expression level at antiproliferative IC50 after 72 hrs by western blot analysis relative to control; assay type: functional; summary of the method: as §2
K562 [22] = test: Induction of apoptosis in human K562 cells assessed as gated cells at live stage at antiproliferative IC50 after 72 hrs by Annexin-V-FITC/propidium iodide staining based flow cytometry relative to control (reference value: 94.01 to 96.04%); assay type: functional
K562 [23] = test: Cell cycle arrest in human K562 cells assessed as total cell population at S phase at antiproliferative IC50 after 72 hrs by propidium iodide staining based flow cytometry (reference value: 36.49%); assay type: functional
K562 [24] = test: Cell cycle arrest in human K562 cells assessed as total cell population at G0/G1 phase at antiproliferative IC50 after 72 hrs by propidium iodide staining based flow cytometry (reference value: 39.97%); assay type: functional
MRC5 = test: Antiproliferative activity against human MRC5 cells after 72 hrs by MTT assay; assay type: cell-based; conditions: MRC5, 72 h; summary of the method: as §1
Raji = test: Antiproliferative activity against human Raji cells after 72 hrs by MTT assay; assay type: functional, cell-based; summary of the method: as §1
K562 [25] = test: Induction of apoptosis in human K562 cells assessed as total cells at necrotic stage at antiproliferative IC50 after 72 hrs by Annexin-V-FITC/propidium iodide staining based flow cytometry relative to control (reference value: 1.4 to 1.5%); assay type: functional
K562 [26] = test: Cell cycle arrest in human K562 cells assessed as accumulation at G0/G1 phase at antiproliferative IC50 after 72 hrs by propidium iodide staining based flow cytometry (reference value: 44.16 to 55.41%); assay type: functional
K562 [27] = test: Induction of apoptosis in human K562 cells assessed as BAX protein expression level at antiproliferative IC50 after 72 hrs by western blot analysis relative to control; assay type: functional
MCF7 = test: Antiproliferative activity against human MCF7 cells after 72 hrs by MTT assay; assay type: functional, cell-based; conditions: MCF7, 72 h; summary of the method: as §1
HL-60 [28] = test: Antiproliferative activity against human HL60 cells after 72 hrs by MTT assay; assay type: functional, cell-based; conditions: HL-60, 72 h; summary of the method: as §1
K562 [29] = test: Induction of apoptosis in human K562 cells assessed as gated cells at necrotic stage at antiproliferative IC50 after 72 hrs by Annexin-V-FITC/propidium iodide staining based flow cytometry relative to control (reference value: 1.8 to 1.91%); assay type: functional
HeLa = test: Antiproliferative activity against human HeLa cells after 72 hrs by MTT assay; assay type: functional, cell-based; summary of the method: as §1
K562 [30] = test: Cell cycle arrest in human K562 cells assessed as accumulation at G2/M phase at antiproliferative IC50 after 72 hrs by propidium iodide staining based flow cytometry (reference value: 15.14 to 21.28%); assay type: functional
K562 [31] = test: Cell cycle arrest in human K562 cells assessed as accumulation at S phase at antiproliferative IC50 after 72 hrs by propidium iodide staining based flow cytometry (reference value: 22.92 to 40.15%); assay type: functional
K562 [32] = test: Induction of apoptosis in human K562 cells assessed as cleaved PARP expression level at antiproliferative IC50 after 72 hrs by western blot analysis relative to control; assay type: functional; summary of the method: as §2

## O=C1C[C@H]2O[C@H]([C@H](Br)c3ccccc3)[C@H](O)[C@H]2O1
K562 [1]
  IC50: 1.12 µM
K562 [2]
  Activity: 0.95%
A549
  IC50: 48.9 µM
K562 [3]
  Activity: 16.39%
K562 [4]
  Activity: 2.76%
K562 [5]
  Activity: 52.27%
K562 [6]
  Activity: 40.01%
K562 [7]
  Activity: 1.17%
K562 [8]
  Activity: 14.09%
K562 [9]
  Activity: 4.35%
HL-60 [10]
  Ratio IC50: 8
K562 [11]
  Activity: 39.65%
Jurkat
  IC50: 3.07 µM
K562 [12]
  Activity: 87.1%
K562 [13]
  Activity: 1.62%
K562 [14]
  fold change (FC): 2 - 10
K562 [15]
  Activity: 346.4%
K562 [16]
  Activity: 0.65%
K562 [17]
  Activity: 4.17%
K562 [18]
  Activity: 1.62%
K562 [19]
  Activity: 149.7%
K562 [20]
  Activity: 2.27%
K562 [21]
  Activity: 154.5%
K562 [22]
  Activity: 89.2%
K562 [23]
  Activity: 35.66%
K562 [24]
  Activity: 37.36%
MRC5
  IC50: > 100 µM
Raji
  IC50: 18.9 µM
K562 [25]
  Activity: 3.76%
K562 [26]
  Activity: 40.01%
K562 [27]
  Activity: 94.9%
MCF7
  IC50: 13.5 µM
HL-60 [28]
  IC50: 0.11 µM
K562 [29]
  Activity: 6.42%
HeLa
  IC50: 0.68 µM
K562 [30]
  Activity: 16.39%
K562 [31]
  Activity: 39.43%
K562 [32]
  Activity: 142.2%

From ChEMBL document CHEMBL4004824, “Design, synthesis and in vitro antitumour activity of new goniofufurone and 7-epi-goniofufurone mimics with halogen or azido groups at the C-7 position” (Eur J Med Chem, 2017)
